This is an account of results in ChEMBL document CHEMBL4425108, “A Selective and Slowly Reversible Inhibitor of l-Type Amino Acid Transporter 1 (LAT1) Potentiates Antiproliferative Drug Efficacy in Cancer Cells” (J Med Chem, 2016).

Data set [1] can be described thus: Growth inhibition of human YD38 cells measured after 4 days by MTT assay. The note with it: 96 h. Format: functional.
Data set [2] in a line: Ratio of IC50 for human YD-38 cells to IC50 for leucine uptake at LAT1 in human YD-38 cells.
Data set [3] relates to HT-29. Briefly: Growth inhibition of human HT-29 cells measured after 96 hrs by Coulter counter based cell counting method. Format: functional. The note with it: HT-29, 96 h.
A short description of data set [4]: Ratio of IC50 for human HT-29 cells to IC50 for leucine uptake at LAT1 in human HT-29 cells.
Data set [5] concerns the target T1, Large neutral amino acids transporter small subunit 1 (Homo sapiens, UniProt Q01650). Nature of the data set: Inhibition of [14C]-L-leucine uptake at LAT1 in human YD-38 cells after 1 hr by liquid scintillation counting. Format: cell-based.
Data set [6] deals with MCF7. Nature of the data set: Antiproliferative activity against human MCF7 cells assessed as reduction in cell viability at 100 measured after 24 hrs by resazurin dye-based fluorimetric analysis. Format: functional. The procedure, abridged:
(§1)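 MCF-7 cells were seeded at 2 × 10^4 cells/well on collagen-coated plates and treated one day later. Agents were given alone or combined (25 or 100 µM with 100 µM partner drug) in growth medium for 3 days. Viability was read daily by resazurin fluorescence (ex 560/em 590 nm) and expressed relative to untreated controls.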

Data set [7] deals with MCF7. Nature of the data set: Antiproliferative activity against human MCF7 cells assessed as reduction in cell viability measured after 72 hrs by resazurin dye-based fluorimetric analysis. Format: functional. The settings on record: for pIC50: MCF7, 72 h. In short, it runs like this:
as §1

The test system of data set [8] is MCF7. Briefly: Antiproliferative activity against human MCF7 cells assessed as reduction in cell viability at 100 measured after 48 hrs by resazurin dye-based fluorimetric analysis. Format: functional. In short, it runs like this: as §1
Background: Alamar Blue is a resazurin reagent that responds to reducing activity.

For data set [9], the system named is MCF7. Briefly: Antiproliferative activity against human MCF7 cells assessed as reduction in cell viability at 100 measured after 72 hrs by resazurin dye-based fluorimetric analysis. Format: functional. In short, it runs like this:
as §1

Data set [10] concerns the target T1, Large neutral amino acids transporter small subunit 1. Briefly: Inhibition of LAT1 in human MCF7 cells assessed as potentiation of cisplatin-induced antiproliferative activity by measuring reduction in cell viability at 100 uM measured after 24 hrs by resazurin dye-based fluorimetric analysis. In short, it runs like this: (§2)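 MCF-7 cells seeded 2 × 10^4/well on collagen-coated plates, treated one day later in growth medium with inhibitor (25 or 100 µM) plus bestatin or cisplatin (100 µM) for up to 3 days. Viability read daily by resazurin fluorescence (ex 560/em 590 nm). Viability is treated relative to untreated control. Mean ± SD, n=3.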

Data set [11] shares this target. Nature of the data set: Potency index, ratio of IC50 for 2-amino-2-norbornanecarboxylic acid to IC50 for test compound for inhibition of [14C]-L-leucine uptake at LAT1 in human MCF7 cells. Format: cell-based.
Data set [12] shares this target. Nature of the data set: Inhibition of LAT1 in human MCF7 cells assessed as potentiation of bestatin-induced antiproliferative activity by measuring reduction in cell viability at 100 uM measured after 72 hrs by resazurin dye-based fluorimetric analysis. The procedure, abridged:
as §2

Data set [13] shares this target. Nature of the data set: Drug uptake in human MCF7 cells assessed as LAT1 mediated drug transport per mg of protein at 100 uM after 30 mins by HPLC analysis. Format: ADME, cell-based. The note with it: mcf7, 0.5 h. In short, it runs like this:
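MCF-7 monolayers were incubated with 100 µM compound in HBSS at 37 °C for 5 or 30 min. Cells got three washes with ice-cold or warm (37 °C) HBSS; in the warm 30 min arm they were washed after 5 min and again after 30 min. Lysates (0.1 M NaOH) were quantified by HPLC-UV against a spiked lysate standard curve and normalised to protein (Bio-Rad assay).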

Data set [14] has the same target. Nature of the data set: Inhibition of LAT1 in human MCF7 cells assessed as potentiation of cisplatin-induced antiproliferative activity by measuring reduction in cell viability at 100 uM measured after 48 hrs by resazurin dye-based fluorimetric analysis. The procedure, abridged:
as §2

Data set [15] has the same target. Briefly: Competitive inhibition of [14C]-L-leucine uptake at LAT1 in human MCF7 cells preincubated for 5 mins followed by addition of substrate measured during 5 mins by liquid scintillation counting. Format: cell-based.
Data set [16] has the same target. Briefly: Inhibition of LAT1 in human MCF7 cells assessed as potentiation of bestatin-induced antiproliferative activity by measuring reduction in cell viability at 100 uM measured after 48 hrs by resazurin dye-based fluorimetric analysis. The procedure, abridged: as §2
Data set [17] shares this target. Briefly: Inhibition of LAT1 in human MCF7 cells assessed as potentiation of cisplatin-induced antiproliferative activity by measuring reduction in cell viability at 100 uM measured after 72 hrs by resazurin dye-based fluorimetric analysis. The procedure, abridged:
as §2

Data set [18] has the same target. Nature of the data set: Inhibition of LAT1 in human MCF7 cells assessed as potentiation of bestatin-induced antiproliferative activity by measuring reduction in cell viability at 100 uM measured after 24 hrs by resazurin dye-based fluorimetric analysis. The procedure, abridged: as §2

Usually pIC50 stands for −log10 of the IC50, conventionally taken in molar units.

pIC50: −log10 of the molar value. The source made the active and inactive calls. The rule behind the calls is not given here.

T1 sequence (Q01650 whole entry): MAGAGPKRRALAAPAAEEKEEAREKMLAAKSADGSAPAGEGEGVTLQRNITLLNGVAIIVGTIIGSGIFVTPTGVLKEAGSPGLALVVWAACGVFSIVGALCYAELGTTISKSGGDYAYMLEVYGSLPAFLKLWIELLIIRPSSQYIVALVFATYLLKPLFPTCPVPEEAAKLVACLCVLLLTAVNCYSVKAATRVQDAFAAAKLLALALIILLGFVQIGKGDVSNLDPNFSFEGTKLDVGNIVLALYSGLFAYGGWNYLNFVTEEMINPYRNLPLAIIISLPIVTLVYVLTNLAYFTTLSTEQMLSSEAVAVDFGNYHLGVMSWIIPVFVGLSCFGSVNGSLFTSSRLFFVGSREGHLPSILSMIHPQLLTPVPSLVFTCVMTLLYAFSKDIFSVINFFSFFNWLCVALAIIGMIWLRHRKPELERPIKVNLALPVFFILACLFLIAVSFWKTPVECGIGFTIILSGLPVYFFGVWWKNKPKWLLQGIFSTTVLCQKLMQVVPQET

`Nc1cc(COc2c(Cl)cc(C[C@H](N)C(=O)O)cc2Cl)c2oc(-c3ccccc3)nc2c1`: the pIC50 in data set [1] was 4.16; in [3] it was 5.39; in data set [5], 6.10. Also, the “Ratio IC50” value in [2] and in data set [4] was 68 - 87 throughout.
Consider `CC(C)C[C@H](NC(=O)[C@@H](O)[C@H](N)Cc1ccccc1)C(=O)O` [UBENIMEX], for which the Activity was 3.4% in data set [6], “Dose-dependent effect” in [7] and 7.5% in [8]. The pIC50 in data set [7] is 3.27. Further, in data set [9], the result was inactive.
`NC1(C(=O)O)CC2CCC1C2` (centres undefined): the Activity is 13.9% in data set [6]; 35.9% in data set [10]; “Dose-dependent effect” in data set [7]; 3.13% in [12]; 24.1% in data set [9]; 42.7% in data set [17]. Further, the Activity in data set [18] was 30.8%. The Ratio IC50 in data set [11] fell in the range of 6 to 6.2. Further, the results for the negative-log IC50 (pIC50) in [7] and in data set [15] were 3.44 and 3.95, respectively. Also, the outcome in data set [8], in data set [14] and in [16] was inactive. The Drug uptake in data set [13] amounted to 11.9 nmol/mg.
